Assay results of several laboratories.
Lines come from different studies, so protocols differ.
ALK: ALK tyrosine kinase receptor (ALK, Homo sapiens, UniProt Q9UM73)
SIRT6: NAD-dependent protein deacylase sirtuin-6 (SIRT6, Homo sapiens, UniProt Q8N6T7)
CTSB: Cathepsin B (CTSB, Homo sapiens, UniProt P07858)
CCR5: C-C chemokine receptor type 5 (CCR5, Homo sapiens, UniProt P51681)
PDE1A: Dual specificity calcium/calmodulin-dependent 3',5'-cyclic nucleotide phosphodiesterase 1A (PDE1A, Homo sapiens, UniProt P54750)
FASN: Fatty acid synthase (FASN, Gallus gallus, UniProt P12276)
CCR2: C-C chemokine receptor type 2 (CCR2, Homo sapiens, UniProt P41597)

SMILES | target | read-out | action | technique | setting | IC50 [µM]
Cc1ccc(C(=O)Nc2ccc(Oc3cc4cnn(C)c4cc3-c3cn[nH]c3)c(F)c2)c(=O)n1-c1ccc(F)cc1 | Angiopoietin-1 receptor (TEK, Homo sapiens, UniProt Q02763) | cell growth or viability |  | ATP luminescence |  | 0.063
Cc1cc(-c2cc(C#N)ccc2O[C@@H]2C[C@]2(CN(C)C)c2ccc(F)cc2F)n[nH]1 (racemic) | ALK | enzyme activity | inhibitor | TR-FRET |  | 0.11
NC(=O)c1ccc(C(=O)NOCc2ccc(Sc3ccc(Cl)cc3)c(C(F)(F)F)c2)cc1 | SIRT6 | enzyme activity | inhibitor | fluorescence |  | 1.51
Cc1cc(-c2cc(C#N)ccc2O[C@H]2C[C@H]2c2ccc(F)cc2F)n[nH]1 | ALK | phosphorylation in cells | inhibitor | ELISA |  | > 1
NC(=O)c1ccc(C(=O)NOCc2cccc(F)c2)cc1 | SIRT6 | enzyme activity | inhibitor | fluorescence |  | 6.61
CC(C)C[C@H](NC(=O)[C@H]1O[C@@H]1C(=O)O)C(=O)NCCCCN=C(N)N | CTSB | enzyme activity | inhibitor |  |  | 0.00315
COc1cc(/C=N/n2c(C)nc3ccc(C)cc3c2=O)cc([N+](=O)[O-])c1O | CTSB | enzyme activity | inhibitor |  |  | 107
Cc1cc(Nc2cc(CN3CCOCC3)c3nc(C)c(Cc4ccc(Cl)cc4F)n3n2)n[nH]1 | Vascular endothelial growth factor receptor 3 (FLT4, Homo sapiens, UniProt P35916) | enzyme activity | inhibitor | TR-FRET |  | 0.025
Cc1cc(-c2cc(C#N)ccc2O[C@@H]2C[C@]2(CN)c2ccc(F)cc2F)n[nH]1 (racemic) | ALK | phosphorylation in cells | inhibitor | ELISA |  | 0.16
Cc1[nH]c(N)nc1-c1ccnc(Nc2ccc(N3CCOCC3)cc2)c1 | Mitogen-activated protein kinase 10 (MAPK10, Homo sapiens, UniProt P53779) | enzyme activity | inhibitor | ELISA |  | 1.39
Nc1nonc1-n1cc(C(=O)N/N=C/c2ccc(O)c(O)c2O)nn1 | SIRT6 | enzyme activity | inhibitor | fluorescence |  | 26
COC(=O)c1ccc(C(=O)NOCc2ccccc2)cc1 | SIRT6 | enzyme activity | inhibitor | fluorescence |  | 89.7
C/C(=C\C(=O)OCCCCCCCCC(=O)O)C[C@@H]1OC[C@H](C[C@@H]2O[C@H]2[C@@H](C)[C@H](C)O)[C@@H](O)[C@H]1O | CCR5 | calcium signal | antagonist |  |  | 10.6
Nc1nonc1-n1cc(C(=O)N/N=C/c2cccc(O)c2O)nn1 | SIRT6 | enzyme activity | inhibitor | fluorescence |  | 13.8
CSc1ccc(/C=C2/C(C)=C(CC(=O)O)c3cc(F)ccc32)cc1 | PDE1A | enzyme activity | inhibitor |  |  | > 100
C=C(C)[C@H](CC=C(C)C)Cc1c(O)cc(O)c2c1O[C@H](c1ccccc1O)CC2=O | FASN | enzyme activity | inhibitor | radiometric |  | 8.5
N#Cc1ccccc1CONC(=O)c1ccc(C(N)=O)cc1 | SIRT6 | enzyme activity | inhibitor | fluorescence |  | 52.3
Cn1c[n+]([C@@H]2O[C@H](COP(=O)(O)OP(=O)([O-])OP(=O)(O)OC[C@H]3O[C@@H](n4cnc5c(=O)[nH]c(N)nc54)[C@H](O)[C@@H]3O)[C@@H](O)[C@H]2O)c2nc(N)[nH]c(=O)c21 | m7GpppX diphosphatase (DCPS, Homo sapiens, UniProt Q96C86) | enzyme activity | inhibitor | radiometric |  | ~0.03
O=c1cc(-c2ccc3c(c2)OCO3)oc2c1ccc1occc12 | Cyclin-dependent kinase 2, with cyclin E1 (CDK2, Homo sapiens, UniProt P24941) | enzyme activity | inhibitor | ADP detection |  | > 100
CN(Cc1ccc(NC(=O)C2=Cc3cc(-c4ccc(OCCCO)cc4)ccc3CCC2)cc1)C1CCOCC1 | CCR2 | calcium signal | antagonist |  |  | 0.045

SMILES | target | read-out | action | technique | setting | IC50 [µM]
COc1ccc(CONC(=O)c2ccc(C(N)=O)cc2)cc1 | SIRT6 | enzyme activity | inhibitor | fluorescence |  | 7.49
CCc1ccc(/C=N/n2c(C)nc3ccc(C)cc3c2=O)s1 | CTSB | enzyme activity | inhibitor |  |  | 118
CN(Cc1ccc(NC(=O)C2=Cc3cc(-c4ccc(OCCCF)cc4)ccc3CCC2)cc1)C1CCOCC1 | CCR2 | calcium signal | antagonist |  |  | 0.13
COc1cc(C[C@H]2C(=O)OC[C@@H]2Cc2ccc(OC)c(OC)c2)ccc1O | PDE1A | enzyme activity | inhibitor |  |  | > 20
COc1ccc2c(Oc3ccc4c(C(=O)Nc5ccccc5N)cccc4c3)ccnc2c1 | Sodium channel protein type 5 subunit alpha (SCN5A, Homo sapiens, UniProt Q14524) | ion current | inhibitor |  |  | > 10
CCCC#Cc1ccc2c(n1)[nH]c1ccccc12 | ALK | enzyme activity | inhibitor | ELISA |  | > 10
Cc1cc(-c2cccc(C(C)(C)C)c2)[nH]n1 | ALK | enzyme activity | inhibitor | TR-FRET |  | 270
COc1cc(/C=N/n2c(C)nc3ccc(C)cc3c2=O)ccc1OCc1ccccc1 | CTSB | enzyme activity | inhibitor |  |  | 67.5
NS(=O)(=O)c1ccc(C(=O)NOCc2ccccc2)cc1 | SIRT6 | enzyme activity | inhibitor | fluorescence |  | 116
CN[C@H]1CC[C@@H](c2ccc(Cl)c(Cl)c2)c2ccccc21 | Receptor-type tyrosine-protein phosphatase C (PTPRC, Homo sapiens, UniProt P08575) | enzyme activity | inhibitor | fluorescence |  | 80
CN(Cc1ccc(NC(=O)C2=Cc3cc(-c4ccc(OCCCCCO)cc4)ccc3CCC2)cc1)C1CCOCC1 | CCR5 | ligand displacement |  | radioligand | cell membranes | 3.1
Cc1cccc(-c2cc(C)n[nH]2)c1 | ALK | enzyme activity | inhibitor | TR-FRET |  | 230
NC(=O)c1ccc(C(=O)NOCc2ccc(-n3cccn3)cc2)cc1 | SIRT6 | enzyme activity | inhibitor | fluorescence |  | 2.23
CN(Cc1ccc(NC(=O)C2=Cc3cc(-c4ccc(OCCCCCF)cc4)ccc3CCC2)cc1)C1CCOCC1 | CCR2 | calcium signal | antagonist |  |  | 0.00076
N#Cc1ccc(COC[C@H]2O[C@@H](n3c(NCc4ccc(Cl)c(Cl)c4)nc4c(N)ncnc43)[C@H](O)[C@@H]2O)cc1 | Heat shock cognate 71 kDa protein (HSPA8, Homo sapiens, UniProt P11142) | ligand displacement |  | FP |  | 0.39
Cc1ccc(CONC(=O)c2ccc(C(N)=O)cc2)cc1 | SIRT6 | enzyme activity | inhibitor | fluorescence |  | 7.71
C=C(C)C(CC=C(C)C)Cc1c(O)cc(OC)c2c1O[C@H](c1ccc(O)cc1O)CC2=O (single isomer, unassigned; (-)) | FASN | enzyme activity | inhibitor | radiometric |  | 10.3
COc1ccc(-c2ccc3[nH]c4ncc(-c5cccc(N)c5)cc4c3c2)cc1 | ALK | enzyme activity | inhibitor | ELISA |  | > 10
CC(C)CCNC(=O)c1csc(-c2cccc(Cl)c2Cl)n1 | Pantothenate kinase 1 (Homo sapiens, UniProt Q8TE04) | enzyme activity | inhibitor | ATP luminescence |  | 0.93
